Compound activity (PubChem BioAssay)
VIM-2 inh – inhibitors of Pseudomonas aeruginosa VIM-2 metallo-beta-lactamase; purified VIM-2, nitrocefin hydrolysis, epi-absorbance fluorescence; inhibition, % at 5.6 µM; 290,000 tested, 0.89% active;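 active = inhibition above the mean of all tested compounds plus 3 SD, cutoff set per screening run, cut at about 7.5% in these data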;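 also: red hydrolysis product quenches plate fluorescence so inhibitors raise well fluorescence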
DNA FID counter – displaces DNA intercalator in HCV helicase counter-screen. DNA fluorescent intercalator displacement, fluorescence. inhibition, % at 7.9 µM. 290,000 tested, 0.17% active; in the data active = inhibition above about 37%;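 also: higher means more ethidium bromide displaced from hairpin DNA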
IMP-1 inh-1 – inhibitors of Pseudomonas aeruginosa IMP-1 metallo-beta-lactamase | purified IMP-1, nitrocefin hydrolysis, epi-absorbance fluorescence | inhibition, % at 5.6 µM | 290,000 tested, 0.45% active;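 active = inhibition above the mean plus 3 SD of all compounds in the same screening run, cut at about 4.5% in these data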
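Assay system: purified IMP-1; Quantity: IMP-1 0.2 nM before substrate addition; Medium: HEPES buffer pH 7.1 with ZnSO4 and Brij 35; Incubation: 15 min enzyme–compound preincubation, then 25 min nitrocefin reaction, 25 °C; Signal: fluorescence quenching readout, ex 480/em 530 nm; Controls: DMSO with and without IMP-1; Repeats: singlicate testing.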
UBC9 SUMO inh – blocks human SUMOylation mediated by UBC9; inhibition, % at 35 µM; HTRF SUMOylation assay, SAE1/SAE2 + UBC9, in vitro; 290,000 tested, 0.36% active; P63279; AID 2006; in the data active = inhibition above about 50%, passing the limit was not always enough
Target sequence (P63279 whole entry, looked up): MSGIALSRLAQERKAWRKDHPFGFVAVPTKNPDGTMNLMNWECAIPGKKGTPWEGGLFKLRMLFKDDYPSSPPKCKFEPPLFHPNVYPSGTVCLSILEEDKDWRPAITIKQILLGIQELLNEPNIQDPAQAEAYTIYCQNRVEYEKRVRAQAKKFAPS
NS3 helicase inh – HCV NS3 helicase inhibition. inhibition, % at 10.9 µM. 290,000 tested, 0.56% active. NS3 helicase DNA unwinding, Cy5 molecular beacon fluorescence. AID 1800;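 active = inhibition above the mean of all tested compounds plus 3 SD, set per campaign, cut at about 35% in these data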
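Test system: hepatitis C virus NS3 helicase domain fragment enzyme. Also added: annealed dual-labelled DNA beacon duplex, ATP-started. Timing: 60 min unwinding reaction at 25 °C after ATP addition. Technique: Cy5 fluorescence. Measure: % inhibition of unwinding.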
IMP-1 inh-2 – IMP-1 inhibition, counter-screen for VIM-2 inhibitors | 1,300 tested, under 10 active | purified IMP-1, nitrocefin hydrolysis, epi-absorbance fluorescence | inhibition, % at 5.6 µM | shares compounds with VIM-2 inh; call rule not given here
VIM-2 FRET inh – VIM-2 FRET inhibition, artifact counter-screen; purified VIM-2, CCF2 FRET substrate hydrolysis; 1,300 tested, 23% active; AID 1857; inhibition, % at 5.6 µM; shares compounds with VIM-2 inh;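 active = inhibition above the mean of all tested compounds plus 3 SD, cut at about 19% in these data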
TEM-1 inh – selectivity counter-screen for VIM-2 inhibitors: E. coli TEM-1 inhibitors. shares compounds with VIM-2 inh. Purified TEM-1, nitrocefin hydrolysis, epi-absorbance fluorescence. inhibition, % at 5.6 µM. 1,300 tested, 3% active. AID 1866;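 active = inhibition above that campaign's mean inhibition plus 3 SD, cut at about 0.46% in these data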
Target sequence (P62593 whole entry, looked up): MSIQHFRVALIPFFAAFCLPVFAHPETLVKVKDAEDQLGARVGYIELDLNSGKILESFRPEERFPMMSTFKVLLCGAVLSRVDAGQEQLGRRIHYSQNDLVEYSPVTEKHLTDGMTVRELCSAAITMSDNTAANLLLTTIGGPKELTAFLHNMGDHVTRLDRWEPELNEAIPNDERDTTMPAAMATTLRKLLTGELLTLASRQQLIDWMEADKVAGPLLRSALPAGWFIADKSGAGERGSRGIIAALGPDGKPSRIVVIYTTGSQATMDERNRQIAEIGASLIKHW
VIM-2 inh conf – confirmation of P. aeruginosa VIM-2 metallo-beta-lactamase inhibitors; shares compounds with VIM-2 inh; purified VIM-2, nitrocefin hydrolysis, epi-absorbance; inhibition, % at 5.6 µM; 1,300 tested, 96% active;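 active = inhibition of the VIM-2 beta-lactamase enzyme above about 11% from the earlier first-round screen, limit read from the data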
Of the large screens only hits and unclear results are named; the others gave an inactive call (follow-up assays come after a bar, where shown). This is a sample that favours compounds with a hit; in the whole collection about 2.1% have one here.

CC(C)CN(C(=O)c1cccc(Cl)c1)c1c(N)n(CC(C)C)c(=O)[nH]c1=O	none
CCOc1cc(CNCCN2CCOCC2)ccc1OCc1ccccc1Cl	none
CCCn1c2ccc(C)cc2c2nnc(SCCN3CCCCC3)nc21	VIM-2 inh 22 | IMP-1 inh-2 inactive | VIM-2 FRET inh inactive | TEM-1 inh inactive | VIM-2 inh conf 21
S=c1[nH]nc(-c2ccccc2)n1CC1CCCO1 (stereo not given)	VIM-2 inh 29.7 | IMP-1 inh-2 inactive | VIM-2 FRET inh 47.9 | TEM-1 inh inactive | VIM-2 inh conf 31.9
Cc1cccc(-c2cc3nc(C)cc(NCCCn4ccnc4)n3n2)c1	VIM-2 inh 48 | IMP-1 inh-2 inactive | VIM-2 FRET inh inactive | TEM-1 inh inactive | VIM-2 inh conf 60
CC(C)NC(=O)C(=O)c1cn(C)c2ccccc12	none
Cc1cc(N2C(=O)CC(C(C)c3ccccc3)C2=O)no1 (stereo not given)	none
COc1ccc(F)c(CN2CCC(n3nccc3NC(=O)C3CCOC3)CC2)c1 (stereo not given)	none
Cc1c(OCC(=O)NCCCN2CCCC2=O)ccc2c3c(c(=O)oc12)CCC3	VIM-2 inh 23 | IMP-1 inh-2 inactive | VIM-2 FRET inh inactive | TEM-1 inh inactive | VIM-2 inh conf 29
Cc1cc(C)cc(N(CC(=O)NC2CCCC2)C(=O)CCC(=O)Nc2nc(C)cs2)c1	none
CCCn1c2ccc(C)cc2c2nnc(SCCN3CCOCC3)nc21	VIM-2 inh 17 | IMP-1 inh-2 inactive | VIM-2 FRET inh inactive | TEM-1 inh inactive | VIM-2 inh conf 27
Cc1nc(C)c(-c2csc(Nc3cccnc3)n2)s1	VIM-2 inh 30 | IMP-1 inh-2 inactive | VIM-2 FRET inh inactive | TEM-1 inh inactive | VIM-2 inh conf 45
COC(=O)c1c(NC(=O)c2ccccc2F)sc(C(=O)N2CCOCC2)c1C	VIM-2 inh 13 | IMP-1 inh-2 inactive | VIM-2 FRET inh inactive | TEM-1 inh inactive | VIM-2 inh conf 20
COCCCn1c(SCC(=O)Nc2ccc(C)cc2)nc2ccccc2c1=O	none
Cc1ccsc1-c1n[nH]c(=S)n1CC(C)C	VIM-2 inh 17.8 | IMP-1 inh-2 inactive | VIM-2 FRET inh 39.9 | TEM-1 inh inactive | VIM-2 inh conf 27.8
O=C(Nc1ccc(Cl)c(Cl)c1)Nc1cc(S(=O)(=O)N2CCOCC2)ccc1N1CCCC1	none
O=C(COc1cc2oc(=O)c3c(c2cc1Cl)CCC3)NCC(O)c1ccccc1 (stereo not given)	VIM-2 inh 14 | IMP-1 inh-2 inactive | VIM-2 FRET inh inactive | TEM-1 inh inactive | VIM-2 inh conf 26
CCn1c(C)c(C)c2cc(C(=O)NC3CCCCCC3)ccc21	none
COC(=O)c1ccsc1NC(=O)C1=COCCO1	VIM-2 inh 13.0 | IMP-1 inh-2 inactive | VIM-2 FRET inh inactive | TEM-1 inh inactive | VIM-2 inh conf 12.2
CCC[C@H](CN[C@@H](CNC)[C@H](C)O)NCCc1ccc(OC)cc1	none
CCOCCCNC(=O)c1cc2c(=O)n3cccc(C)c3nc2s1	VIM-2 inh 16 | IMP-1 inh-2 inactive | VIM-2 FRET inh inactive | TEM-1 inh inactive | VIM-2 inh conf 31
COCCCNc1c2c3c(cccc3[nH]c1=O)C(=O)c1ccccc1-2	VIM-2 inh 34.4 | IMP-1 inh-2 72.9 | VIM-2 FRET inh inactive | TEM-1 inh 137.4 | VIM-2 inh conf 87.4
O=C(O)c1cccc2c1C(=O)c1ccccc1C2=O	none
CC1=CC(C)C(C(=O)O)C(C(=O)Nc2cccnc2)C1 (stereo not given)	none
CC1CCN(CCCNC(=O)c2cc3c(Cl)nc4ccccc4c3s2)CC1	VIM-2 inh 23.2 | IMP-1 inh-2 inactive | VIM-2 FRET inh inactive | TEM-1 inh inactive | VIM-2 inh conf 32.4
Cc1c(OCC(=O)NCC(O)c2ccccc2)ccc2c3c(c(=O)oc12)CCC3 (stereo not given)	VIM-2 inh 20 | IMP-1 inh-2 inactive | VIM-2 FRET inh inactive | TEM-1 inh inactive | VIM-2 inh conf 28
